Laboratory results from ChEMBL document CHEMBL1127432, “Synthesis, in vitro biological stability, and anti-HIV activity of 5-halo-6-alkoxy(or azido)-5,6-dihydro-3'-azido-3'-deoxythymidine diastereomers as potential prodrugs to 3'-azido-3'-deoxythymidine (AZT)” (J Med Chem, 1994).
pEC50, pIC50: −log10 of the molar value.

Experiments:
[1] = target: Thymidine phosphorylase (Escherichia coli K-12) (UniProt P07650); test: In vitro percent of phosphorolysis after incubation with Escherichia coli thymidine phosphorylase for 10 min at 37 degree C; type: functional
Sequence of Thymidine phosphorylase (Escherichia coli K-12) (P07650 whole entry, looked up): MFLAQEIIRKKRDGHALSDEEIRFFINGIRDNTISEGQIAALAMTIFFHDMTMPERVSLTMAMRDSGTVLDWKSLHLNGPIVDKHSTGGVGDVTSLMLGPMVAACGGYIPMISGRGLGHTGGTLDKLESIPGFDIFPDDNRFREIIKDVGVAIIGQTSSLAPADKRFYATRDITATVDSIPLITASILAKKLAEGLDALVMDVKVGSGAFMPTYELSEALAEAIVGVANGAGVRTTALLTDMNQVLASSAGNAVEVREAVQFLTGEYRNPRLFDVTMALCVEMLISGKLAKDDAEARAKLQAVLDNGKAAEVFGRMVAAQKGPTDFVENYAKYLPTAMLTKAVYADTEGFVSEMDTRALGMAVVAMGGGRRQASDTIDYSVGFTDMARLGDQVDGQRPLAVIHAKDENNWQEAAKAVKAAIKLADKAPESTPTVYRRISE
Outline: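 E. coli thymidine phosphorylase diluted in 10 mM Tris-HCl pH 7.3 with EDTA, plus 100 mM KH2PO4 pH 7.1 (stock), prewarmed to 37 °C. Substrate added, 10 min at 37 °C, stopped with ice-cold methanol, spun. HPLC-UV at 230 nm tracked substrate loss or appearance of base. Thymidine used as control substrate; each run at least twice.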

[2] = Effective concentration in vitro against HIV-1-infected CEM cells relative to uninfected untreated controls; details: ccrf-cem
[3] = Therapeutic index of IC50 to EC50; details: read-out: TI
Outline: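 TI = IC50/EC50, both from the NCI CEM cell screen. IC50 is the drug concentration giving 50% survival of uninfected untreated controls. EC50 is the concentration giving 50% survival of HIV-1-infected cells relative to uninfected untreated controls.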

CCRF-CEM [4] = test: Inhibitory concentration (cytotoxic activity) which results in a 50% survival of […]; type: functional, cell-based; details: Homo sapiens
Outline: (§1)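 Cytotoxicity run in the NCI AIDS screening program on CEM T4 lymphocytes alongside the anti-HIV test. IC50 = drug concentration giving 50% survival of uninfected untreated control cells. AZT control tested concurrently.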

[5] = Regeneration of the 5,6-Olefinic bond was measured as percent of 3''-azido-3''-deoxythymidine (AZT) formed upon incubation with Glutathione for 30 min at 37 degree C; type: functional
Outline: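 Compound incubated with reduced glutathione at a compound:GSH mole ratio of 1:2 (1:5 for some analogs) in phosphate buffer pH 7.4 at 37 °C, for times up to 24 h. AZT formed quantified by HPLC, UV 230 nm (dihydro compound) and 265 nm (AZT), water:methanol 7:3 eluent.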

[6] = target: Human immunodeficiency virus 1 (Human immunodeficiency virus 1, UniProt Q72547); test: Effective concentration (in vitro anti-HIV activity ) which produces a 50% survival of HIV-1-infected CEM cells relative to uninfected untreated controls; Inactive; type: functional, cell-based; details: ccrf-cem
Outline: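 HIV-1-infected CEM (T4 lymphocyte) cells given small amounts of virus, allowing one complete replication cycle to cause cell killing. Read-out: protection from cytolysis (cell survival) relative to uninfected untreated controls. EC50 is the drug concentration giving 50% survival of infected cells. AZT-treated positive control run concurrently under identical conditions. Run through the NCI Developmental Therapeutics Program AIDS antiviral screen.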

Mus musculus [7] = organism: Mus musculus; test: In vitro percent of 3''-azido-3''-deoxythymidine (AZT) formed upon incubation with mouse blood for 10 min at 37 degree C; type: functional
Outline: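 Heparinized mouse blood from cardiac puncture mixed 1:1 by volume with compound (1 mg/mL stock in water). Incubated 10 min at 37 °C, quenched with ice-cold methanol, 10 min on ice, then centrifuged. Supernatant dried under N2 and redissolved in methanol; AZT quantified by HPLC-UV at 230/265 nm.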

Mus musculus [8] = organism: Mus musculus; test: In vitro percent of 3''-azido-3''-deoxythymidine (AZT) formed upon incubation with mouse liver homogenate for 30 min at 37 degree C; type: functional
Outline: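 Livers of three Balb/c mice homogenized in 0.1 M Tris pH 8.2, spun at 49000g for 2 h at 4 °C; supernatant (soluble enzyme fraction) used. Compound (1 mg/mL stock) incubated with the fraction 30 min at 37 °C, mixed with equal volume methanol, centrifuged. Supernatant dried and redissolved; AZT quantified by HPLC, UV 230 and 265 nm.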

CCRF-CEM [9] = test: Inhibitory concentration (cytotoxic activity) which results in a 50% survival of […]; ND=Not determined; type: functional, cell-based; details: Homo sapiens; outline: as §1

Structure (SMILES) | Phosphorolysis [1] [%] | selectivity ratio [3] | pIC50 (CCRF-CEM [4]) | AZT formation [5] [%] | EC50 [6] | AZT formation (Mus musculus [7]) [%] | AZT formation (Mus musculus [8]) [%] | other results
Cc1cn([C@H]2C[C@H](N=[N+]=[N-])[C@@H](CO)O2)c(=O)[nH]c1=O [ZIDOVUDINE] | 0 | > 10000 | – | – | – | – | – | pEC50 [2]: 8.52
CCO[C@H]1N(C2CC(N=[N+]=[N-])C(CO)O2)C(=O)NC(=O)[C@]1(C)Br (some centres not stated) | 0 | 2740 | 4.73 | 100 | – | – | – | –
CC(C)O[C@H]1N(C2CC(N=[N+]=[N-])C(CO)O2)C(=O)NC(=O)[C@]1(C)Br (some centres not stated) | – | 35 | < 3.70 | – | – | – | – | –
CCO[C@H]1N(C2CC(N=[N+]=[N-])C(CO)O2)C(=O)NC(=O)[C@@]1(C)Cl (some centres not stated) | – | – | < 3.70 | – | Not Active | – | – | –
CO[C@H]1N(C2CC(N=[N+]=[N-])C(CO)O2)C(=O)NC(=O)[C@]1(C)Br (some centres not stated) | 0 | 5260 | 4.76 | 80 | – | 59 | 26 | –
CCCCCCCCCCCCCCCCO[C@H]1N(C2CC(N=[N+]=[N-])C(CO)O2)C(=O)NC(=O)[C@]1(C)Br (some centres not stated) | – | – | 4.96 | – | Not Active | – | – | –
CO[C@H]1N(C2CC(N=[N+]=[N-])C(CO)O2)C(=O)NC(=O)[C@]1(C)Cl (some centres not stated) | 0 | – | – | 0 | – | 0 | 0 | –
CO[C@H]1N([C@H]2C[C@H](N=[N+]=[N-])[C@@H](CO)O2)C(=O)NC(=O)C1(C)Cl (some centres not stated) | – | 155 | < 3.05 | – | – | – | – | –
CC(C)O[C@H]1N(C2CC(N=[N+]=[N-])C(CO)O2)C(=O)NC(=O)[C@]1(C)Cl (some centres not stated) | – | – | < 3.70 | – | Not Active | – | – | –
CCO[C@@H]1N(C2CC(N=[N+]=[N-])C(CO)O2)C(=O)NC(=O)[C@@]1(C)Br (some centres not stated) | 0 | 937 | 4.65 | 85 | – | – | – | –
CCCCCCCCO[C@H]1N(C2CC(N=[N+]=[N-])C(CO)O2)C(=O)NC(=O)[C@]1(C)Cl (some centres not stated) | – | – | – | – | Not Active | – | – | pIC50 (CCRF-CEM [9]): 4.43
CO[C@H]1N(C2CC(N=[N+]=[N-])C(CO)O2)C(=O)NC(=O)[C@@]1(C)Cl (some centres not stated) | 0 | – | – | 0 | – | 0 | 0 | –
CCO[C@H]1N(C2CC(N=[N+]=[N-])C(CO)O2)C(=O)NC(=O)[C@]1(C)Cl (some centres not stated) | – | – | – | – | Not Active | – | – | pIC50 (CCRF-CEM [9]): < 3.70
CO[C@@H]1N(C2CC(N=[N+]=[N-])C(CO)O2)C(=O)NC(=O)[C@@]1(C)Cl (some centres not stated) | 0 | – | – | 0 | – | 0 | 0 | –
CCCCCCCCO[C@H]1N(C2CC(N=[N+]=[N-])C(CO)O2)C(=O)NC(=O)[C@]1(C)Br (some centres not stated) | – | 14 | 4.91 | – | – | – | – | –
CCO[C@@H]1N(C2CC(N=[N+]=[N-])C(CO)O2)C(=O)NC(=O)[C@@]1(C)Cl (some centres not stated) | – | – | < 3.70 | – | Not Active | – | – | –
Cc1cn([C@H]2C[C@H](O)[C@@H](CO)O2)c(=O)[nH]c1=O | 72 | – | – | – | – | – | – | –
CCCCCCCCCCCCCCCCO[C@H]1N(C2CC(N=[N+]=[N-])C(CO)O2)C(=O)NC(=O)[C@]1(C)Cl (some centres not stated) | – | – | 4.51 | – | Not Active | – | – | –
CC1(Br)C(=O)NC(=O)N([C@H]2C[C@H](N=[N+]=[N-])[C@@H](CO)O2)C1N=[N+]=[N-] (some centres not stated) | – | < 1 | 3.75 | – | – | – | – | –
CO[C@@H]1N(C2CC(N=[N+]=[N-])C(CO)O2)C(=O)NC(=O)[C@@]1(C)I (some centres not stated) | 0 | 1250 | 5.19 | 100 | – | 100 | 96 | –
CO[C@@H]1N(C2CC(N=[N+]=[N-])C(CO)O2)C(=O)NC(=O)[C@@]1(C)Br (some centres not stated) | 0 | 152 | 4.37 | 77 | – | 88 | 44 | –
CC1(Cl)C(=O)NC(=O)N([C@H]2C[C@H](N=[N+]=[N-])[C@@H](CO)O2)C1N=[N+]=[N-] (some centres not stated) | – | 235 | 3.46 | – | – | – | – | –
CO[C@H]1N(C2CC(N=[N+]=[N-])C(CO)O2)C(=O)NC(=O)[C@]1(C)I (some centres not stated) | 0 | 5900 | 4.73 | 100 | – | 100 | 79 | –
